Compound activity deposited in PubChem by several laboratories.
In the library only some 1.5% were active in any assay of this set; here they are far more common.
LANA-H2B inh – blocks KSHV LANA binding to histone H2A/H2B | Q9QR71 | cell-free LANA-H2A/H2B peptide, fluorescence polarization | inhibition, % (concentration not given with the values) | hit rate 0.6% among 320,000 | AID 2629; in the data active = inhibition mostly above about 10%, no sharp cut-off; inactive = mostly below about 6.7%
Target sequence (Q9QR71 whole entry, looked up): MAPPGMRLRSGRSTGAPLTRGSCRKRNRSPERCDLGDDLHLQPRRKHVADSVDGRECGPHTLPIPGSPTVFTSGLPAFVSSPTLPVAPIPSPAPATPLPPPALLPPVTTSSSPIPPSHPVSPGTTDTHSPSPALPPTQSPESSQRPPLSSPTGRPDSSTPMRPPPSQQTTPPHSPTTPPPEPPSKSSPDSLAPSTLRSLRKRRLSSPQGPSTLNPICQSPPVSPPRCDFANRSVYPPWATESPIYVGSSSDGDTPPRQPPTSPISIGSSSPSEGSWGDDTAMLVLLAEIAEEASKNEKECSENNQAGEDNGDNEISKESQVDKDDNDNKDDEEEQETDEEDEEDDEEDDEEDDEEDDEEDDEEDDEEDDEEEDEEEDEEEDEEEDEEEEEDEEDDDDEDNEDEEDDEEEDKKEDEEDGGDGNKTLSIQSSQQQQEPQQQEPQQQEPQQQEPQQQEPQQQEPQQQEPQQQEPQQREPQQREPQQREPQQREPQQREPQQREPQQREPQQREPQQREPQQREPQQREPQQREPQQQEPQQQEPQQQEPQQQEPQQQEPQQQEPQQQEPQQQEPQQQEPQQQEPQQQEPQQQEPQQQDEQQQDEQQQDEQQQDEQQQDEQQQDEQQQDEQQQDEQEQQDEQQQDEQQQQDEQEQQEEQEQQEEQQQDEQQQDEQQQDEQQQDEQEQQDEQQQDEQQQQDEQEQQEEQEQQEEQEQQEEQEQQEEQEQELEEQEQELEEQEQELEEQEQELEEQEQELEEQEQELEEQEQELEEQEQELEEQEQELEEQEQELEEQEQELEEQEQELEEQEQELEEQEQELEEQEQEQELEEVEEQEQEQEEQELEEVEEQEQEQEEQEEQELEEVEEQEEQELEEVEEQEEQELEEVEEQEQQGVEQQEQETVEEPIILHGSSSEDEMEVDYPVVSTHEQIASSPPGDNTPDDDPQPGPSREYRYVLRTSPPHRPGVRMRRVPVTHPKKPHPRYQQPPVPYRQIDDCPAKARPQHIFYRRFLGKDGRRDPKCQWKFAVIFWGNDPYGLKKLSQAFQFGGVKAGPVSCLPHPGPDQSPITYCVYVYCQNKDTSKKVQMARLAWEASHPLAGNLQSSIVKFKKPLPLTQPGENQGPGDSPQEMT
CSN inh – inhibitors of human CSN-mediated cullin deneddylation; Q92905; Purified CSN, SCF-Nedd8-OG deneddylation, fluorescence polarization; inhibition, % at 12.5 µM; hit rate 0.38% among 360,000;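 active = pattern-corrected inhibition above about 35%, with an unprinted fluorescence ratio check between 0.5 and 1.5, limit read from the data, passing the limit was not always enough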
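Material: human Csn5 produced in HEK293T cells; Input: enzyme 0.24 nM; Reagent: SCFSkp2-Nedd8OG substrate at 10 nM final; Dosing: 12.5 µM compound; Incubation: 90 min reaction at room temperature; Detection: fluorescence polarization of the substrate; Evaluation: % inhibition of substrate cleavage by Csn5; Control set: substrate-only high control, full reaction low control.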
ZTA counter – ZTA (EBV) inhibition in EBNA-1 counter-screen; hit rate 0.15% among 320,000; inhibition, % at 11 µM; AID 2234; ZTA-DNA binding, fluorescence polarization; P03206; in the data active = inhibition above about 33%
EBNA-1 inhibitor – blocks EBNA-1 binding to DNA | inhibition, % at 14.8 µM | hit rate 0.34% among 300,000 | EBNA-1 DNA binding, fluorescence polarization; in the data active = inhibition above about 28%
A1 inh – inhibitors of the anti-apoptotic protein A1, read as caspase activation; MEF A1-2A-BIM cells, Caspase-Glo 3/7 luminescence, 3 h; percent of clofoctol response, vehicle zero; caspase activation, % (test concentration not listed); hit rate 0.066% among 330,000; AID 2462;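 active = over half of replicate activation scores above 10%, or exactly half above 10 with the replicate mean above 10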
HNF4A DNA FP – change in binding of human HNF4 alpha to DNA | activity change, % at 10 µM | AID 1224865 | HNF4a-FITC DNA binding, fluorescence polarization, 1 h | P41235 | hit rate 0.3% among 360,000; in the data active = activity change above about 30%, passing the limit was not always enough
Large screens that a line does not name were inactive.

CCOC(=O)[C@@H]1[C@H]2COc3ccc(Br)cc3[C@H]2N2C(=O)N(c3ccc(C)cc3)C(=O)[C@]12C	none
CCOC(=O)C1(CCOC)CCN(Cc2nc(-c3cccs3)oc2C)CC1	none
Clc1ccc(-c2ccc(-c3nn4c(-c5ccco5)nnc4s3)o2)cc1	none
CC(C)c1ccc(NC(=O)C2(C)Cc3c(-c4ccccc4)ccnc3O2)cc1 (stereo not drawn)	none (no result: LANA-H2B inh, ZTA counter, EBNA-1 inhibitor, A1 inh)
C=CCN1C(=O)C2(NC(=O)c3ccccc3N2)c2ccccc21 (stereo not drawn)	HNF4A DNA FP 81.3
Cc1ccc(C)n1-c1ccc(N(C)C)cc1	ZTA counter 180.5, EBNA-1 inhibitor 108.7
COc1ccc(N2CCN(C(=O)C(=O)c3cccc([N+](=O)[O-])c3)CC2)cc1	none (no result: LANA-H2B inh, ZTA counter, EBNA-1 inhibitor, A1 inh)
CC1CCN(CCc2nc3cc(NC(=O)COc4ccc(Cl)cc4)ccc3n2C)CC1	none
Cc1ccc(/C=c2\sc3nc(-c4cccs4)nn3c2=O)o1	CSN inh 44.0
COc1ccccc1CNC(=O)C(=O)NCC1OCCN1S(=O)(=O)c1ccc(Br)cc1 (stereo not drawn)	none
COc1ccc(N2CCN(C(=O)CSc3nc4nc(C)cc(C)n4n3)CC2)cc1	LANA-H2B inh 36.6 (no result: EBNA-1 inhibitor)
Cc1cc(Cl)ccc1C(O)c1ncc(-c2ccc(C(F)(F)F)cc2)[nH]1 (stereo not drawn)	none (no result: LANA-H2B inh, ZTA counter, EBNA-1 inhibitor, A1 inh)
COc1cc(C(C)=O)ccc1OCC(=O)Nc1ccc2nc(C)sc2c1	none (no result: EBNA-1 inhibitor)
Cc1cccc(NC(=O)c2c([N+](=O)[O-])cnn2C)c1	none
CCN(CC)c1ccc(NC(=O)CCc2nnc3ccc(N4CCCC4)nn23)c(C)c1	LANA-H2B inh 29
COc1ccc(CNC(=O)[C@@H](NC(=O)C2CCN(S(=O)(=O)c3ccc(C)cc3)CC2)C(C)C)cc1OC	LANA-H2B inh 11.9
CCCCN1C(=O)C2(NNc3ccccc3O2)c2ccccc21 (stereo not drawn)	HNF4A DNA FP 68.9
CNC(=O)N(O)C1N(/N=C/c2c(F)cccc2Cl)C(=S)SC1(C)C (stereo not drawn)	none
C#CCOCCOCCOCCNc1nc(N2CCN(C(=O)CCCCCCCCCCNC(=O)Cn3cc(C[C@@H](C)O)nn3)CC2)nc(N2CCN(C(=O)CCCCCCCCCCNC(=O)[C@H](CCCCN)n3cc(C[C@@H](C)CC)nn3)CC2)n1	CSN inh 86.8
NC(=O)CSc1nc2ccccc2c(=O)n1-c1ccccc1	none
CCCCN1CC(COCc2ccccc2)Oc2cccc(OCCN3C(=O)[C@@H]4[C@H](C3=O)C3C=C[C@H]4C3)c2S1(=O)=O (stereo partly drawn)	none (no result: LANA-H2B inh, ZTA counter, EBNA-1 inhibitor, A1 inh)
COc1cccc(CSc2ccc(S(=O)(=O)N3CCOCC3)cc2C(=O)NCC2CCCO2)c1OC (stereo not drawn)	none
CN(C)c1nc(SCC#N)nc(N2CCOCC2)n1	HNF4A DNA FP 43.4
COc1ccc(S(=O)(=O)N2CCC(C(=O)NCCC(=O)NCc3ccccc3OC)CC2)cc1	LANA-H2B inh 14.2
CN1CC=C2C(C#N)=C(N)C(C#N)(C#N)C(CCc3ccccc3)C2C1 (stereo not drawn)	none
Cc1ccc(CNC(=O)C2CCC(=O)N(CCc3ccccc3)C2)s1 (stereo not drawn)	LANA-H2B inh 18
O=C(NCc1ccccc1)NC1(C(=O)N2CCN3CCCC3C2)CCCCC1 (stereo not drawn)	none
COC(=O)COc1c(/C=C\c2nc(O)c([N+](=O)[O-])c(=O)[nH]2)cccc1OC	none
COc1ccc(OC)c(N(CC(=O)NCc2ccccc2)S(=O)(=O)c2ccc(OC)c(OC)c2)c1	LANA-H2B inh 41
CN(CC(=O)Nc1ccc(Cl)c(Cl)c1)C(=O)c1cccc2cccnc12	LANA-H2B inh 69.8 (no result: EBNA-1 inhibitor)
COc1ccc(S(=O)(=O)NCc2cccnc2)cc1OC	HNF4A DNA FP 46.1
C[C@H](CO)N1C[C@H](C)[C@@H](CN(C)C(=O)CN2CCOCC2)Oc2ncc(-c3cncnc3)cc2C1=O	none (no result: LANA-H2B inh, ZTA counter, EBNA-1 inhibitor, A1 inh)
CCN1C(=NCC(C)C)N[C@@H](c2cccc(C(F)(F)F)c2)C(C(=O)OC)=C1C	LANA-H2B inh 13
Cc1c(C)c2ccc(OCC(=O)NCc3ccccn3)cc2oc1=O	CSN inh 72
COc1cc(C(=O)NC2CC2)cc(OC)c1OC	none (no result: LANA-H2B inh, ZTA counter, EBNA-1 inhibitor, A1 inh)
CC(C)(C)c1ccc2c(c1)OC(C(=O)N/N=C\c1ccc[nH]1)CO2 (stereo not drawn)	A1 inh 24
CCOc1cc(C(=O)CSc2nnc(CNc3ccc(Cl)cc3)o2)ccc1NC(=O)CC	A1 inh 8.7
CCC(C(=O)O)N1C(=O)/C(=C/c2cccn2C)SC1=S (stereo not drawn)	CSN inh 82.0, HNF4A DNA FP 101.2 (no result: LANA-H2B inh)
CCSc1nnc(-c2cccnc2)n1-c1ccc(Cl)c(C)c1	none
CCOC(=O)CCSc1nc(C)cc(C(F)(F)F)c1C#N	CSN inh 38
CN(C)S(=O)(=O)c1ccc2c(c1)Cc1cc(S(=O)(=O)N(C)C)ccc1-2	none
CCCCOCCCNC(=O)C[C@@H]1C[C@@]2(C(=O)OCC)CCCC=C2N(CCc2ccc(OC)c(OC)c2)C1=O	none (no result: LANA-H2B inh, ZTA counter, EBNA-1 inhibitor, A1 inh)
COc1ccc(Cl)cc1NC(=O)c1ocnc1C	LANA-H2B inh 17.7
O=C(NCCC1=CCCCC1)C1CCC(CNc2c(N3CCCCC3)c(=O)c2=O)CC1 (stereo not drawn)	none
C#CCOCCOCCOCCNc1nc(N2CCN(C(=O)CCCCCCCCCCNC(=O)[C@H]([C@@H](C)CC)n3cc(CCCCN=C(N)N)nn3)CC2)nc(N2CCN(C(=O)CCCCCCCCCCNC(=O)[C@H](CCCCN)n3cc(C[C@@H](C)CC)nn3)CC2)n1	ZTA counter 126.1 (no result: CSN inh, HNF4A DNA FP)
CC(C)C[C@H]1CN(CCCC[C@H]2CNC(=O)C(=O)N2Cc2ccccc2)C(=O)C(=O)N1CCc1ccc(O)cc1	none (no result: LANA-H2B inh, ZTA counter, EBNA-1 inhibitor, A1 inh)
O=C(NNC(=O)c1cccs1)c1ccc(Br)cc1	none
CC(C(=O)NCCN1C(=O)S/C(=C\c2cccnc2)C1=O)N1C(=O)c2ccccc2C1=O (stereo not drawn)	none
CCN(C[C@H]1N[C@@](C)(C(=O)OC)[C@H]2C(=O)N(C)C(=O)[C@@H]12)C(=O)c1ccc(C)cc1	LANA-H2B inh 67.1 (no result: ZTA counter, EBNA-1 inhibitor)
CCOC(=O)c1oc2cc(O)cc(C)c2c(=O)c1-c1cscn1	LANA-H2B inh 26
CC1=CC(=O)C(Sc2ccc(C)cc2)=CC1=O	none (no result: LANA-H2B inh, ZTA counter, EBNA-1 inhibitor, A1 inh)
CC(C)n1nnnc1C1c2ccccc2C(=O)N1Cc1ccccc1 (stereo not drawn)	none (no result: LANA-H2B inh, ZTA counter, EBNA-1 inhibitor, A1 inh)
